Source: ChEMBL document CHEMBL3632596, “Novel Potent N-Methyl-d-aspartate (NMDA) Receptor Antagonists or σ1 Receptor Ligands Based on Properly Substituted 1,4-Dioxane Ring” (J Med Chem, 2015)
The source made the active and inactive calls. The rule behind the calls is not given here.

What was measured:
[1] = molecular target: Sigma non-opioid intracellular receptor 1 (Cavia porcellus, UniProt Q60492); assay: Displacement of [3H]-(+)-pentazocine from sigma 1 receptor in guinea pig brain membranes incubated for 120 mins by scintillation counting method in the presence of pentazocine; format: cell membranes, Membrane
Sequence of Sigma non-opioid intracellular receptor 1 (Q60492 whole entry): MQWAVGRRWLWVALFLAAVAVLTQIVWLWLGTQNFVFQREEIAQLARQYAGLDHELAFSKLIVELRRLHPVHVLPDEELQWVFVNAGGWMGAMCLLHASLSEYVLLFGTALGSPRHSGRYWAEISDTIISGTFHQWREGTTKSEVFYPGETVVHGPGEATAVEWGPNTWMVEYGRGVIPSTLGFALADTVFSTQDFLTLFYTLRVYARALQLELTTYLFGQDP

[2] = Displacement of [3H]DTG from sigma2 receptor in rat liver membranes incubated for 120 mins by scintillation counting method in presence of pentazocine; format: cell membranes, Membrane
Method in brief: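 σ2 binding on rat liver membranes using the nonselective radioligand [3H]-DTG. […] Nonspecific binding defined with 10 µM unlabelled DTG. Affinity reported as Ki.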

[3] = Displacement of [3H]MK801 from NMDA receptor PCP binding site in guinea pig brain cortex membranes incubated for 120 mins by scintillation counting method; format: cell membranes, Cavia porcellus
[4] = molecular target: T1, Glutamate NMDA receptor; GRIN1/GRIN2A (Homo sapiens, UniProt Q05586+Q12879); assay: Antagonist activity against NR1-1a/NR2A NMDA receptor (unknown origin) expressed in mouse recombinant L(tk-) cells assessed as inhibition of glycine and glutamate induced excitotoxicity incubated for 12 hrs by LDH assay; format: cell-based
T1 sequence (Q12879 whole entry, other chains not shown): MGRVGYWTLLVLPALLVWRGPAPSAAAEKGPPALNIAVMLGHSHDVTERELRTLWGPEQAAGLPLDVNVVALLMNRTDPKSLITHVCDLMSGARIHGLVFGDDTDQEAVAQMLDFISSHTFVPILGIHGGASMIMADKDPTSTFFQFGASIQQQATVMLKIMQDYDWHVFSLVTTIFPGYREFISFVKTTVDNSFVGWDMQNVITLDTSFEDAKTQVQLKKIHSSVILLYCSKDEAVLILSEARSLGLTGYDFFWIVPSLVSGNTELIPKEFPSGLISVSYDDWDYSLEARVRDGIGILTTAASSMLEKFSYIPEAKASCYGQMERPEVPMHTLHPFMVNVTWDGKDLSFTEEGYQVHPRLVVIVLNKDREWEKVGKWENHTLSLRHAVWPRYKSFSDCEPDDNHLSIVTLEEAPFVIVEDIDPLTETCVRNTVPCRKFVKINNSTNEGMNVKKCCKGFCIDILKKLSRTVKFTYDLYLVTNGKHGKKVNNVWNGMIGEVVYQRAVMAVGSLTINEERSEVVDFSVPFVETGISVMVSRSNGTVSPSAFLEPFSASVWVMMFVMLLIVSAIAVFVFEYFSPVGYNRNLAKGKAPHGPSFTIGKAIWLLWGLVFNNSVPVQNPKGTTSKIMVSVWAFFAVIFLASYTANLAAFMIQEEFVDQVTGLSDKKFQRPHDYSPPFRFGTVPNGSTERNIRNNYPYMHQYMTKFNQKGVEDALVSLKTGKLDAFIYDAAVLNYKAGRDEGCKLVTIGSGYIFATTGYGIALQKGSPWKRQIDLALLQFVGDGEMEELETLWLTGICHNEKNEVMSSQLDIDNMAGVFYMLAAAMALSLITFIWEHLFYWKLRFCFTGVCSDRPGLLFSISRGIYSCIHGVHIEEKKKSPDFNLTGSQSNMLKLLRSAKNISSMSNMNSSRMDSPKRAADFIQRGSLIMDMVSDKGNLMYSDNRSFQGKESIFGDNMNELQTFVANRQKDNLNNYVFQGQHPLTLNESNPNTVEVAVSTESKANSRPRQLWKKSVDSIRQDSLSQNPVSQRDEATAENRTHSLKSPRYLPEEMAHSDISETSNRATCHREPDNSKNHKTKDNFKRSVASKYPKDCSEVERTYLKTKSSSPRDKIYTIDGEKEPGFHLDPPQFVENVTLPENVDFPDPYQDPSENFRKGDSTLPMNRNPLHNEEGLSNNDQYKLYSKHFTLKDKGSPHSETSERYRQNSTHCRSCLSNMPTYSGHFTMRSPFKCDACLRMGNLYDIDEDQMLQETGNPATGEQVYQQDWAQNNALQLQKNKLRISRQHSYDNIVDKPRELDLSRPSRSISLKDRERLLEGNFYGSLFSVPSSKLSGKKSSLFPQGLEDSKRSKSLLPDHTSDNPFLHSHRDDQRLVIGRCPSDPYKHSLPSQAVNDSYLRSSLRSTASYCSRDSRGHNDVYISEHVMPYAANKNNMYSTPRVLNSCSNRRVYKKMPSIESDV
Method in brief: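 Mouse fibroblast L(tk-) cells stably carrying a dexamethasone-inducible vector encoding GluN1a and GluN2A. Receptor expression was induced with dexamethasone in the presence of ketamine to limit cell damage. Cells were exposed to (S)-glutamate, glycine and a range of test concentrations for 12 h. Cell death was read as LDH released from lysed cells, measured by formazan dye formation.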

[5] = system: Mus musculus; assay: Antinociceptive activity in CD-1 mouse assessed as increase in latency time at 50 mg/kg, sc incubated for 30 mins by hot plate test; format: functional, organism-based
Method in brief: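 Hot plate test in mice with test compound given alone s.c. at doses up to 50 mg/kg. Reaction latency read out as %MPE.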

[6] = system: Mus musculus; assay: Potentiation of morphine-induced antinociception in CD-1 mouse assessed as increase in latency time at 30 mg/kg, sc dosed 30 mins before morphine injection and measured 30 to 90 mins post morphine injection by hot plate test; format: functional, organism-based
[7] = system: Mus musculus; assay: Potentiation of morphine-induced antinociception in CD-1 mouse assessed as increase in latency time at 50 mg/kg, sc dosed 30 mins before morphine injection and measured 60 mins post morphine injection by hot plate test; format: functional, organism-based
[8] = Selectivity index, ratio of Ki for sigma2 receptor in rat liver membranes to Ki for sigma 1 receptor in guinea pig brain membranes; format: cell membranes
[9] = molecular target: T1, Glutamate NMDA receptor; GRIN1/GRIN2A; assay: Binding affinity to NMDA receptor (unknown origin); format: protein-complex assay
Method in brief: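 PCP site of the NMDA receptor in pig brain cortex membranes. Competition binding against [3H]-(+)-MK-801. Nonspecific binding was defined with a large excess of unlabelled (+)-MK-801. Values are reported as Ki.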

SMILES	Ki [1]	Ki [2]	Ki [3]	also measured
NCC1COCC(c2ccccc2)(c2ccccc2)O1 (stereo not given)	> 10000 nM	5.8 µM	0.712 µM	IC50 [4]: 24.2 nM
NCCC1COCC(c2ccccc2)(c2ccccc2)O1 (stereo not given)	> 10000 nM	> 10 µM	> 10 µM	–
NCC1COC(c2ccccc2)(c2ccccc2)CO1 (stereo not given)	1400 nM	> 10 µM	> 10 µM	–
NCCC1COC(c2ccccc2)(c2ccccc2)CO1 (stereo not given)	> 10000 nM	> 10 µM	> 10 µM	–
c1ccc(CNCC2COCC(c3ccccc3)(c3ccccc3)O2)cc1 (stereo not given)	4900 nM	1.6 µM	> 10 µM	–
c1ccc(CNCCC2COCC(c3ccccc3)(c3ccccc3)O2)cc1 (stereo not given)	502 nM	> 10 µM	> 10 µM	–
c1ccc(CNCC2COC(c3ccccc3)(c3ccccc3)CO2)cc1 (stereo not given)	7.37 nM	1 µM	> 10 µM	Activity [5]: inactive; Activity [6]: inactive; Activity [7]: Active; Ratio Ki [8]: 136
c1ccc(CNCCC2COC(c3ccccc3)(c3ccccc3)CO2)cc1 (stereo not given)	297 nM	0.841 µM	> 10 µM	–
c1ccc(CNCC2CCOC(c3ccccc3)(c3ccccc3)O2)cc1 (stereo not given)	3000 nM	0.111 µM	> 10 µM	–
NC[C@@H]1COC[C@H](c2ccccc2)O1 (racemic)	> 10000 nM	> 10 µM	> 10 µM	–
NC[C@H]1COC[C@H](c2ccccc2)O1 (racemic)	> 10000 nM	> 10 µM	> 10 µM	–
CC[C@]1(c2ccccc2)COC[C@@H](CN)O1 (racemic)	> 10000 nM	> 10 µM	> 10 µM	–
CC[C@]1(c2ccccc2)COC[C@H](CN)O1 (racemic)	> 10000 nM	> 10 µM	> 10 µM	–
NC[C@@H]1COC[C@@](c2ccccc2)(C2CCCCC2)O1 (racemic)	> 10000 nM	> 10 µM	0.893 µM	IC50 [4]: 71.2 nM
NC[C@H]1COC[C@@](c2ccccc2)(C2CCCCC2)O1 (racemic)	> 10000 nM	2.5 µM	0.413 µM	IC50 [4]: 17.7 nM
NC[C@@H]1CO[C@H](c2ccccc2)CO1 (racemic)	> 10000 nM	> 10 µM	> 10 µM	–

SMILES	Ki [1]	Ki [2]	Ki [3]	also measured
NC[C@H]1CO[C@H](c2ccccc2)CO1 (racemic)	> 10000 nM	> 10 µM	> 10 µM	–
c1ccc(CNC[C@@H]2COC[C@H](c3ccccc3)O2)cc1 (racemic)	155 nM	> 10 µM	> 10 µM	–
c1ccc(CNC[C@H]2COC[C@H](c3ccccc3)O2)cc1 (racemic)	542 nM	4.3 µM	> 10 µM	–
CC[C@]1(c2ccccc2)COC[C@@H](CNCc2ccccc2)O1 (racemic)	543 nM	> 10 µM	> 10 µM	–
CC[C@]1(c2ccccc2)COC[C@H](CNCc2ccccc2)O1 (racemic)	607 nM	> 10 µM	> 10 µM	–
c1ccc(CNC[C@@H]2COC[C@@](c3ccccc3)(C3CCCCC3)O2)cc1 (racemic)	1500 nM	4.9 µM	> 10 µM	–
c1ccc(CNC[C@H]2COC[C@@](c3ccccc3)(C3CCCCC3)O2)cc1 (racemic)	2700 nM	> 10 µM	> 10 µM	–
c1ccc(CNC[C@@H]2CO[C@H](c3ccccc3)CO2)cc1 (racemic)	192 nM	0.698 µM	> 10 µM	–
c1ccc(CNC[C@@H]2CO[C@@H](c3ccccc3)CO2)cc1 (racemic)	37 nM	> 10 µM	> 10 µM	Ratio Ki [8]: > 270
c1ccc(CNC[C@@H]2CCO[C@H](c3ccccc3)O2)cc1 (racemic)	314 nM	0.174 µM	> 10 µM	–
c1ccc(C2(c3ccccc3)OC[C@H]([C@@H]3CCCCN3)O2)cc1 [DEXOXADROL]	–	–	–	IC50 [4]: 9.7 nM; Ki [9]: […]
Cc1ccccc1NC(=N)Nc1ccccc1C [DITOLYLGUANIDINE]	–	0.064 µM	–	–
CN[C@]1(c2ccccc2Cl)CCCCC1=O [ESKETAMINE]	–	–	0.419 µM	IC50 [4]: 11.4 nM
CC[C@]1(c2ccccc2)OC[C@H]([C@@H]2CCCCN2)O1 [ETOXADROL]	–	–	0.022 µM	Ki [9]: 22 nM
c1ccc(C2(N3CCCCC3)CCCCC2)cc1 [PHENCYCLIDINE]	–	–	0.028 µM	IC50 [4]: 11.8 nM
